Reference: ChEMBL document CHEMBL1177741, “Cardiac glycosides from Antiaris toxicaria with potent cardiotonic activity” (J Nat Prod, 2010)

Tests used:
[1] = Cardiotonic activity in guinea pig left atrial muscles assessed as minimum positive inotropic effective concentration causing myocardial contraction; assay type: functional, Cavia porcellus, Muscle tissue
Outline: (§1)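 Guinea pig left atrial or right ventricular strips were perfused with Tyrode's solution, held at 1 g tension and paced at 2 Hz (2 ms, twice threshold). After about 60 min stabilisation, drug was added cumulatively. PIECmin was recorded as the lowest concentration that increased myocardial contraction.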

[2] = Cardiotonic activity in guinea pig right ventricular muscles assessed as minimum positive inotropic effective concentration causing myocardial contraction; assay type: functional, Cavia porcellus, Muscle tissue; outline: as §1
[3] = Cardiotonic activity in guinea pig left atrial muscles assessed as maximum positive inotropic effective concentration causing myocardial contraction relative to basal level; assay type: functional, Cavia porcellus, Muscle tissue
Outline: (§2)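 Isolated left atrial or right ventricular strips from adult guinea pigs (300–500 g; pentobarbital 25 mg/kg i.p.; heart retrogradely perfused with Tyrode's, pH not stated). Tissue held at 1 g tension, paced at 2 Hz (2 ms pulses, twice threshold), stabilised about 60 min, then given cumulative drug additions. Maximal inotropic effect taken at the concentration just before arrhythmia onset.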

[4] = Cardiotonic activity in guinea pig right ventricular muscles assessed as maximum positive inotropic effective concentration causing myocardial contraction relative to basal level; assay type: functional, Cavia porcellus, Muscle tissue; outline: as §2
[5] = Safety index, ratio of arrhythmogenic concentration to minimum positive inotropic effective concentration causing myocardial contraction in guinea pig left atrial muscles; assay type: toxicity, tissue-based, Cavia porcellus, Muscle tissue; settings: isolated left atrial muscles
Outline: (§3)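 Paced guinea pig left atrial or right ventricular strips (1 g tension, 2 Hz) received cumulative drug addition. The lowest concentration raising contraction (PIECmin) and the concentration inducing arrhythmia were both recorded. Safety index was calculated as the ratio of the arrhythmogenic concentration to PIECmin.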

[6] = Safety index, ratio of arrhythmogenic concentration to minimum positive inotropic effective concentration causing myocardial contraction in guinea pig right ventricular muscles; assay type: toxicity, tissue-based, Cavia porcellus, Muscle tissue; settings: isolated right ventricular muscles; outline: as §3
Cavia porcellus = species: Cavia porcellus; experiment: Inhibition of Na(+)/K(+)-ATPase in guinea pig atria by whole cell patch clamp method

## C[C@@H]1O[C@H](O[C@H]2CC[C@@]3(C=O)[C@H](CC[C@@H]4[C@@H]3CC[C@]3(C)[C@@H](C5=CC(=O)OC5)CC[C@]43O)C2)[C@H](O)[C@H](O)[C@H]1O [MALAYOSIDE]
[1]
  Activity: 0.25 µM
[2]
  Activity: 0.25 µM
[3]
  Activity: 660%
[4]
  Activity: 464%
[5]
  selectivity ratio: 20
[6]
  selectivity ratio: 24
Cavia porcellus
  inhibition: Dose-dependent effect

## C[C@]12CC[C@H]3[C@@H](CC[C@]4(O)C[C@@H](O)CC[C@]34C=O)[C@@]1(O)CC[C@@H]2C1=CC(=O)OC1 [STROPHANTHIDIN]
[1]
  Activity: 1 µM
[2]
  Activity: 4.8 µM
[3]
  Activity: 165%
[4]
  Activity: 240%
[5]
  selectivity ratio: 9
[6]
  selectivity ratio: 8.7

## C[C@]12CC[C@H]3[C@@H](CC[C@]4(O)C[C@@H](O)CC[C@]34CO)[C@@]1(O)CC[C@@H]2C1=CC(=O)OC1 [STROPHANTHIDOL]
[1]
  Activity: 1.25 µM
[2]
  Activity: 0.3 µM
[3]
  Activity: 205%
[4]
  Activity: 408%
[5]
  selectivity ratio: 6.3
[6]
  selectivity ratio: 65
